We go through 34 compounds from ChEMBL document CHEMBL4376880, “Developing Inhibitors of the p47phox-p22phox Protein-Protein Interaction by Fragment-Based Drug Discovery” (J Med Chem, 2020).

A word on the Kd: it is the equilibrium constant for the complex coming apart.

Test [1] deals with T1, Neutrophil cytosol factor 1 (Homo sapiens, UniProt P14598). Put plainly: Covalent inhibition of recombinant human His-tagged p47phox SH3A-B domain (151 to 285 residues) expressed in Escherichia coli BL21 (DE3) cells interaction with Cy5-p22phox149-162 incubated for 10 mins by fluorescence polarization competition assay.
T1 sequence (P14598 whole entry, the tested form may be a part): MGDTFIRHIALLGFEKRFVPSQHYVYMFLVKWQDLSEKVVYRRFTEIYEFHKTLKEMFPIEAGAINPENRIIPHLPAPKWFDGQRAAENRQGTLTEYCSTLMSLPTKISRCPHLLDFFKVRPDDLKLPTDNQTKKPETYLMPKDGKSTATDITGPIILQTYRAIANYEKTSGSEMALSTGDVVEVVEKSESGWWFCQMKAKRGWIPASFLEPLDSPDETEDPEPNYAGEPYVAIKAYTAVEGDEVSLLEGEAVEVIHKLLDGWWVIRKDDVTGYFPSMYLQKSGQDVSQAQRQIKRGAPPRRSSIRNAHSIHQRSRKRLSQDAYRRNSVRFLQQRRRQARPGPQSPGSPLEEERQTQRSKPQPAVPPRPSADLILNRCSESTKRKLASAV
Test [2] deals with T1, Neutrophil cytosol factor 1. The test can be described thus: Binding affinity to immobilized recombinant human His-tagged p47phox SH3A-B domain (151 to 285 residues) expressed in Escherichia coli BL21 (DE3) cells assessed as dissociation constant by SPR assay. (In general: SPR reads the build-up and loss of mass on a sensor chip optically.)
The target is the same in test [3]. Put plainly: Non-reversible binding affinity to immobilized recombinant human His-tagged p47phox SH3A-B domain (151 to 285 residues) expressed in Escherichia coli BL21 (DE3) cells assessed as slow dissociation rate at 12.5 uM by SPR assay. The gist of the method:
(§1)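 p47phox SH3A-B (residues 151-285) immobilized at 4684 RU by His capture then amine coupling; compound injected at 12.5 μM in HBS pH 7.4 (10 mM Hepes, 150 mM NaCl, 0.005% Tween) at 25 °C. Sensorgrams were blank- and reference-subtracted with DMSO calibration. Complex then exposed to 2 mM TCEP.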

Test [4] shares this target. The test can be described thus: Binding affinity to recombinant human His-tagged 15N-labeled p47phox SH3A-B domain (151 to 285 residues) expressed in Escherichia coli BL21 (DE3) cells assessed as compound interaction with protein at Cys196 in SH3A domain by NMR spectroscopy.
Test [5] has the same target. Put plainly: Binding affinity to recombinant human His-tagged p47phox SH3A-B domain (151 to 285 residues) expressed in Escherichia coli BL21 (DE3) cells assessed as protein aggregation by measuring increase in SAXS-derived radius of gyration by SAXS study analysis. The gist of the method: (§2)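 His-tag removed by HRV-3C protease. Protein (2-5.6 mg/mL, 130-370 μM final) was buffer-exchanged into 10 mM Hepes, 150 mM NaCl, 4% DMSO, pH 7.4, with 100 or 200 μM compound. Samples were held at 6 °C and measured at room temperature, λ 1.34 Å, q 0.01-0.5 Å−1. Fifteen to twenty 60 s frames were radially averaged, and buffer scattering was subtracted.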

For test [6] the target is unchanged. Put plainly: Binding affinity to recombinant human His-tagged p47phox SH3A-B domain (151 to 285 residues) expressed in Escherichia coli BL21 (DE3) cells assessed as protein aggregation by SAXS study analysis. To be noted: TDE = time-dependent effect. The gist of the method:
as §2

The target is the same in test [7]. The test can be described thus: Binding affinity to recombinant human His-tagged p47phox SH3A-B domain (151 to 285 residues) expressed in Escherichia coli BL21 (DE3) cells assessed as increase in protein molecular weight at 200 uM by ESI/LC-MS analysis.
For test [8] the target is unchanged. Put plainly: Binding affinity to immobilized recombinant human His-tagged p47phox SH3A-B domain (151 to 285 residues) expressed in Escherichia coli BL21 (DE3) cells at 12.5 uM in presence of TCEP by SPR assay. The procedure, abridged: as §1
Test [9] has the same target. The test can be described thus: Covalent inhibition of recombinant human His-tagged p47phox SH3A-B domain (151 to 285 residues) expressed in Escherichia coli BL21 (DE3) cells interaction with Cy5-p22phox149-162 incubated for 2 hrs by fluorescence polarization competition assay. The gist of the method: (§3)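 Heterologous competition FP. The compound was titrated as a 12-point two-fold series in duplicate against 1.25 μM p47phox SH3A-B and 5 nM Cy5-p22phox149-162. Buffer was HBS (50 mM Hepes, 150 mM NaCl, 0.005% Tween 20, pH 7.4), with or without TCEP. Incubation was 10 min or 2 h at room temperature before the FP read.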

The target is the same in test [10]. Put plainly: Binding affinity to recombinant human His-tagged p47phox SH3A-B domain (151 to 285 residues) expressed in Escherichia coli BL21 (DE3) cells assessed as protein aggregation by measuring increase in maximum dimensions of the particles by SAXS study analysis. The procedure, abridged: as §2
Test [11] shares this target. Put plainly: Covalent inhibition of recombinant human His-tagged p47phox SH3A-B domain (151 to 285 residues) expressed in Escherichia coli BL21 (DE3) cells interaction with Cy5-p22phox149-162 incubated for 10 mins in presence of TCEP by fluorescence polarization competition assay. The procedure, abridged: as §3
The target is the same in test [12]. The test can be described thus: Binding affinity to recombinant human His-tagged p47phox SH3A-B domain (151 to 285 residues) expressed in Escherichia coli BL21 (DE3) cells assessed as protein aggregation by measuring increase in concentration-normalized scattering intensity by SAXS study analysis. The gist of the method: as §2
Test [13] has the same target. Put plainly: Ratio of Ki for recombinant human His-tagged p47phox SH3A-B domain (151 to 285 residues) expressed in Escherichia coli BL21 (DE3) cells in presence of TCEP to Ki for recombinant human His-tagged p47phox SH3A-B domain (151 to 285 residues) expressed in Escherichia coli BL21 (DE3) cells by fluorescence polarization competition assay. The gist of the method: as §3
In general terms: In fluorescence polarisation assays a small probe gives low polarisation when free and higher when bound to something large.

The source made the active and inactive calls. No cut-off for these calls is given here.

Take `Nc1ccc2cc(OCCOCCOCCOCCOc3ccc4nc(N)ccc4c3)ccc2n1`: the Ki in test [1] (read-out: Ki) was determined as 32.7 µM.
On the same count and under the same terms, with `Nc1ncccn1` the figure was above 2000 µM; with `Nc1ccc2cc(OCC3CCCCC3)ccc2n1`, above 2000 µM; with `Nc1cccc2cccnc12` [8-AMINOQUINOLINE], above 2000 µM.
On to `Nc1ccnc2ccccc12` [QUINOLIN-4-AMINE], for which the Ki in test [1] (read-out: Ki) is 1520 µM. Further, the Kd in [2] is 765 µM.
For the compound `c1ccc2c(N3CCNCC3)cccc2c1`, the Ki in test [1] (read-out: Ki) worked out at 1520 µM. Further, the Kd in [2] came to 366 µM.
On to `c1ccc2nc(N3CCNCC3)ccc2c1` [QUIPAZINE], for which the Ki in [1] (read-out: Ki) stood at 1410 µM. In [2], the Kd was 420 µM.
As to `Nc1ccc2cc(COc3ccc(Cl)cc3)ccc2n1`, the Ki in test [1] (read-out: Ki) is above 2000 µM.
In the case of `O=c1c2ccccc2[se]n1-c1ccccc1` [EBSELEN], the Ki in test [1] (read-out: Ki) is 63 µM; in test [9], 12 µM; in test [11] it was above 300 µM. Further, the outcome in test [3], in test [4], in test [5], in test [7], in test [10] and in test [12] was Active. For the same compound, the Activity entry in [6] was “Tde”. Also, the outcome in [8] was inactive. Moreover, in test [13], the Ratio Ki was above 10.
With `Cc1cc(N)c2ccccc2n1`, in test [1] (read-out: Ki), the Ki stood at 1070 µM. Besides, the Kd in [2] was 521 µM.
For the compound `Nc1ccc2cc(OCc3ccccc3)ccc2n1`, the Ki in [1] (read-out: Ki) is above 2000 µM.
Regarding `CN1CCCN(Cc2ccc(CN)cc2)CC1`, the Ki entry in [1] is reported as “Not Active”. The Kd in test [2] is 418 µM.
For `c1ccc2ncccc2c1` [QUINOLINE], the Ki in test [1] (read-out: Ki) was above 2000 µM.
Same read-out and setting: with `Nc1cc(Cl)c2ccccc2n1` the figure was above 2000 µM.
Same read-out and setting: with `CC(=O)Nc1ccc2ccccc2n1` the figure was above 2000 µM; with `Oc1ccc2ccccc2n1`, above 2000 µM.
`Nc1cccc2ncccc12`: the Ki in test [1] (read-out: Ki) is above 2000 µM.
On the same count and under the same terms, with `Nc1ccc2ccccc2c1` [NAPHTHYLAMINE] the figure was above 2000 µM; with `Nc1ccc2cc(-c3ccc(Cl)cc3)ccc2n1`, above 2000 µM; with `Nc1cnc2ccccc2c1`, above 2000 µM.
On the same count and under the same terms, with `Nc1cc(O)c2ccccc2n1` the figure was above 2000 µM; with `COCCNc1ccc2ccccc2n1`, above 2000 µM; with `Nc1cc(OCc2ccc(Cl)cc2)c2ccccc2n1`, above 2000 µM.
On the same count and under the same terms, with `Cc1cc(N2CCNCC2)nc2ccccc12` the figure was 1070 µM; with `Cc1cc(N2CCN(C)CC2)c2ccccc2n1`, above 2000 µM; with `c1cc(N2CCNCC2)ccn1`, 302 µM.
In the case of `Nc1ccccn1` [2-AMINOPYRIDINE], the Ki in [1] (read-out: Ki) is above 2000 µM.
The same measure, in the same setting: with `OCCOCCNc1ccc2ccccc2n1` the figure was above 2000 µM; with `Cc1cc(N2CCN(C(=O)OC(C)(C)C)CC2)c2ccccc2n1`, above 2000 µM.
As to `Cc1ccc2ccccc2n1` [QUINALDINE], the Ki in test [1] (read-out: Ki) is above 2000 µM.
On the same count and under the same terms, with `NCc1ccc2ccccc2n1` the figure was above 2000 µM; with `Nc1ccc2cccc(O)c2n1`, 1380 µM.
As for `Nc1ccc2cc(OCc3ccc(Cl)cc3)ccc2n1`, the Ki in [1] (read-out: Ki) is above 2000 µM.
In the case of `Nc1ccc2ncccc2c1`, in [1] (read-out: Ki), the Ki was above 2000 µM.
